In BindingDB's records for doi:10.1021/jm960868t (Organix, 1997):

Biological target: Sodium-dependent dopamine transporter (Macaca fascicularis, UniProt Q9GJT6)
Test: Inhibition of [3H]WIN-35428 binding to dopamine transporter using of Cynomolgus monkey caudate-putamen
Summary of the method: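 Caudate-putamen membranes (washed in 50 mM Tris-HCl pH 7.4, 3800g spins) incubated at 4 mg original wet tissue/mL with 0.3 nM [3H]WIN35,428 and 7–14 competitor concentrations in 50 mM Tris-HCl/100 mM NaCl pH 7.4, 2 h at 0–4 °C. Filtered on BSA-soaked GF/B filters, scintillation counting. Nonspecific binding defined with 30 μM (–)-cocaine. IC50 computed by EBDA; independent experiments in triplicate.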

Sequence of Sodium-dependent dopamine transporter (Q9GJT6 whole entry): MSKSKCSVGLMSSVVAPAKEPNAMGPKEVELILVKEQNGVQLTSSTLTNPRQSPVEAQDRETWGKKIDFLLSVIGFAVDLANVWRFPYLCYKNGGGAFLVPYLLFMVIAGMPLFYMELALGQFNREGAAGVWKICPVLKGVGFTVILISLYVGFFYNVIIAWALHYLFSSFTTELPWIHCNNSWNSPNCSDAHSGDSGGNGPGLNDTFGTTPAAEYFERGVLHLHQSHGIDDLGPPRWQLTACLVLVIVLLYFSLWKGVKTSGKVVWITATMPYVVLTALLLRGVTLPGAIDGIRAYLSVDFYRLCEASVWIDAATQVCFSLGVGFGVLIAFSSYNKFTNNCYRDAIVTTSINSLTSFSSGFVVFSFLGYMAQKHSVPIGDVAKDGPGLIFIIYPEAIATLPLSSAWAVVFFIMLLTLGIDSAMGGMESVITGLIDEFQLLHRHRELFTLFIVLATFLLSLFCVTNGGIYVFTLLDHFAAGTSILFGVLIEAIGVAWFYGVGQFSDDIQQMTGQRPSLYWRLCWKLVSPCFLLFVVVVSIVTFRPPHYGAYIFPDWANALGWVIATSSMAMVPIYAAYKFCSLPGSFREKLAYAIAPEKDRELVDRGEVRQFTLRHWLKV

## COC(=O)[C@@H]1C2CCC(C[C@@H]1OC(c1ccc(F)cc1)c1ccc(F)cc1)N2CCCN1CC[S][Re]2(=[O])[S]CC[N]2C(=O)C1 (some centres not stated)
  IC50: 343 nM

## COC(=O)C1C(c2ccc(Cl)c(Cl)c2)CC2CCC1N2CCC[N+]12CC[S][Re]13(=[O])[S]CC[N]3C(=O)C2 (stereo not drawn) [[N-[2-[(3'-N'-Propyl-3''beta-(3,4-dichlorophenyl)tropane-2''beta-carboxylic acid methyl ester)(2-mercaptoethyl)amino]acetyl]-2-aminoethanethiolato]rhenium(V) oxide]
  IC50: 37.2 nM
